HIV Env fusion = inhibitors of HIV-1 Env-driven cell-cell fusion, primary screen, HeLa-JRFL effector, CEM21 target cells, luciferase; 1.1% of 360,000 active; inhibition, % at 12.3 µM;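 active = mean replicate inhibition score of at least 50 and every replicate individually at or above 50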;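 also: 0% = plate neutral controls and 100% = maraviroc near 300 nM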
PDI inh = inhibitors of human PDI, primary screen, biochemical, turbidity, single point, plate reader | Protein disulfide-isomerase (Homo sapiens), P07237 | PDI insulin aggregation turbidity, A650, 90 min | inhibition, % at 10 µM | 0.052% of 350,000 active;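 active = mean inhibition across replicates of 30% or more, whatever share of single replicates reach that level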
ERp5 block = inhibitors of ERp5-driven insulin aggregation, primary screen, biochemical, turbidity, absorbance 650 nm, single point; Protein disulfide-isomerase A6 (Homo sapiens), Q15084; 90 min; inhibition, % at 9.99 µM; 0.05% of 350,000 active;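 active = mean replicate inhibition above about 25%, with every replicate also reaching it, limit read from the data, passing the limit was not always enough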
Target sequence (Q15084 whole entry, looked up): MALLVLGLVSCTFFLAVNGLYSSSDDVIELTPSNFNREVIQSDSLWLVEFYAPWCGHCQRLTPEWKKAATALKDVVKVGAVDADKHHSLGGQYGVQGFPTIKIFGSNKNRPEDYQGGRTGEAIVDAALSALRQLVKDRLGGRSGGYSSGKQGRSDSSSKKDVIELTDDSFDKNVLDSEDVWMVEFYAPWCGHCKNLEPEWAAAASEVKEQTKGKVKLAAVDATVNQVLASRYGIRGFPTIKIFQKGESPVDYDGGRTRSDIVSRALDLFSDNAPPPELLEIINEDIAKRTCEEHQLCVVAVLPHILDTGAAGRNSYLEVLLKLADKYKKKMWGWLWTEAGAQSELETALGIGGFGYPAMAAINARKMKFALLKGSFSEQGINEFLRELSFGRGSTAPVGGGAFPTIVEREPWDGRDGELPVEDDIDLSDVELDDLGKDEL
INS-1E GSIS act = GLuc luminescence reporter in INS-1E cells, primary screen for activators of glucose-dependent secretion of insulin; INS-1E GLuc reporter insulin secretion, 2-3 h; activation, % at 16.6 µM; 0.61% of 370,000 active; AID 743287, 2014;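 active = lowest replicate activation of at least 40%, so every replicate reaches that level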;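 also: 0% = median of neutral control wells and 100% = median of IBMX positive control wells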
FN deposition inh = inhibitors of fibronectin matrix deposition, primary screen, AH1F cells, Alexa488-fibronectin fluorescence, plate reader | AH1F fibroblasts, overnight | 0.086% of 350,000 active | inhibition, % at 12.6 µM | AID 743247, 2014;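 active = mean inhibition across replicates of 30% or more, regardless of how many single replicates reach that level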;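 also: positive control wells lacked labelled fibronectin entirely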
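Test system: AH1F fibroblast monolayer depositing Alexa488-labelled fibronectin into matrix. Input: 10000 cells per well. Technique: fluorescence, ex 485 nm, em 525 nm. Buffer or medium: DMEM plus 2% serum, read in PBS. Timing: 1 h cell adhesion before compound, then overnight fibronectin incubation. Compound: single dose, pinned. Read-out basis: inhibition from reduced deposited-fibronectin fluorescence.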
* hit, by the source's call; / = no result given; [ ] = another dose, or the depositor's remark. The list is not random: actives were taken first. Their share in the collection is about 1.4%.

SMILES	HIV Env fusion	PDI inh	ERp5 block	INS-1E GSIS act	FN deposition inh
Cc1ccc(S(=O)(=O)Nc2ccc3c(c2)C(=O)N([C@H](C)CO)C[C@H](C)[C@H](CN(C)S(=O)(=O)c2ccccc2)OCCCC[C@H](C)O3)cc1	-3[16.7 µM]	/	1	-32	-6
CCCc1cc(=O)[nH]c2nnc(SCC(=O)N3CC(C)OC(C)C3)n12 (stereo not given)	/	5	-1	55*	-5
CCOc1cc(C(=O)O/N=C(\N)c2ccccn2)cc(OCC)c1OCC	-5	6	2	15	1
Cc1ccc2c(c1)[C@H]1[C@H](CO2)[C@H](c2ccccc2)[C@]2(C)C(=O)N(Cc3ccc(Cl)cc3)CC(=O)N12	65*	-4	1	-9	-16
O=S(=O)(c1cccs1)N1CN(C2CCCCC2)c2nc3ccccc3nc21	-93	6	-2	80*	2
C[C@@H]1CN([C@H](C)CO)C(=O)c2cc(NC(=O)Nc3ccc(C(F)(F)F)cc3)ccc2O[C@@H](C)CCCCO[C@H]1CN(C)C(=O)Nc1ccc(C(F)(F)F)cc1	115*[16.7 µM]	/	/	-4	-11
CCOC(=O)c1c(NC(=O)CN2CCN(c3ccc(Cl)cc3)CC2)sc(C)c1C	/	4	/	/	/
COc1ccc(CCNc2ccncn2)cc1	56*	0	/	/	-12
CC(=O)Nc1cccc(NC(=O)CSc2nc(=O)n3cccc(C)c3n2)c1	6	-9	7	1	9
COCC#Cc1cnc2c(c1)C(=O)N([C@@H](C)CO)C[C@H](C)[C@H](CN(C)C(=O)Nc1cccc(F)c1)O2	9[16.7 µM]	/	-1	9	-10
C[C@H](CO)N1C[C@H](C)[C@@H](CN(C)C(=O)Nc2ccc(F)cc2)Oc2c(cccc2N(C)C)C1=O	/	/	-2	-4	11
C[C@H](CO)N1C[C@H](C)[C@H](CN(C)Cc2ccccc2F)Oc2cc(C3=CCCC3)ccc2S1(=O)=O	68*[16.7 µM]	/	-2	-1	8
Cc1nc(NC(=O)c2ccc(-c3cc4ccccc4oc3=O)cc2)ccc1Br	-12	-4	/	9	/
COc1ccc(S(=O)(=O)NC[C@@H]2CC[C@H]3[C@H](CN3Cc3cc(F)ccc3F)O2)cc1	60*[16.7 µM]	/	2	/	/
CCOC(=O)C1=C(CC)Nc2ccccc2N=C1NC(=O)Nc1ccc(Cl)c(Cl)c1	114*	-4	3	-11	-7
Cc1ccccc1NC(=O)C1c2ccccc2Oc2ccccc21	-7	-7	-2	-3	-4
O=C(Cn1cnc2c(OCc3ccccc3)ncnc21)N[C@H](CO)Cc1cc2ccccc2[nH]1	12	-14	6	49*	1
